The source made the active and inactive calls. The rule behind the calls is not given here. Where a SMILES comes first, the peptide text is derived from it.
Legend:
[1] = target: T1, Atrial natriuretic peptide receptor 3 (Homo sapiens) (UniProt P17342); assay: Agonist activity at NPRC in human HeLa cells assessed as decrease in forskolin-induced cAMP level at 100 nM; assay type: cell-based; details: filed as agonist
T1 sequence (whole entry): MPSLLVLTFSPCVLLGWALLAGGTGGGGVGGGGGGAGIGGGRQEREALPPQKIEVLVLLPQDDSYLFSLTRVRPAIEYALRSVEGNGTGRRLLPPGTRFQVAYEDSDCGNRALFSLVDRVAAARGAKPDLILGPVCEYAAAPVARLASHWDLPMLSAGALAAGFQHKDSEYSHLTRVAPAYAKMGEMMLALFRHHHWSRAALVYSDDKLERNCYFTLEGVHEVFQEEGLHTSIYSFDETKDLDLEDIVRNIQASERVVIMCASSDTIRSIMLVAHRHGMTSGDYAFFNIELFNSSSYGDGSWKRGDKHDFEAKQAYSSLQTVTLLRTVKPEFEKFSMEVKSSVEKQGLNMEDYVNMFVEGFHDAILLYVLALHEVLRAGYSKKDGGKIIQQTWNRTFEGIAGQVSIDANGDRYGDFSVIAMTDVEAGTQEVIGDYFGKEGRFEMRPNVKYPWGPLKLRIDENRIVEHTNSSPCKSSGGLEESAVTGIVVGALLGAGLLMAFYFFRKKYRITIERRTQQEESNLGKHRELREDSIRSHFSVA

[2] = target: T2, Atrial natriuretic peptide receptor 2 (Homo sapiens) (UniProt P20594); assay: Agonist activity at NPRB in human HeLa cells assessed as increased cGMP formation at 1 uM incubated for 30 mins in presence of IBMX by ELISA; assay type: cell-based; details: filed as agonist
T2 sequence (whole entry): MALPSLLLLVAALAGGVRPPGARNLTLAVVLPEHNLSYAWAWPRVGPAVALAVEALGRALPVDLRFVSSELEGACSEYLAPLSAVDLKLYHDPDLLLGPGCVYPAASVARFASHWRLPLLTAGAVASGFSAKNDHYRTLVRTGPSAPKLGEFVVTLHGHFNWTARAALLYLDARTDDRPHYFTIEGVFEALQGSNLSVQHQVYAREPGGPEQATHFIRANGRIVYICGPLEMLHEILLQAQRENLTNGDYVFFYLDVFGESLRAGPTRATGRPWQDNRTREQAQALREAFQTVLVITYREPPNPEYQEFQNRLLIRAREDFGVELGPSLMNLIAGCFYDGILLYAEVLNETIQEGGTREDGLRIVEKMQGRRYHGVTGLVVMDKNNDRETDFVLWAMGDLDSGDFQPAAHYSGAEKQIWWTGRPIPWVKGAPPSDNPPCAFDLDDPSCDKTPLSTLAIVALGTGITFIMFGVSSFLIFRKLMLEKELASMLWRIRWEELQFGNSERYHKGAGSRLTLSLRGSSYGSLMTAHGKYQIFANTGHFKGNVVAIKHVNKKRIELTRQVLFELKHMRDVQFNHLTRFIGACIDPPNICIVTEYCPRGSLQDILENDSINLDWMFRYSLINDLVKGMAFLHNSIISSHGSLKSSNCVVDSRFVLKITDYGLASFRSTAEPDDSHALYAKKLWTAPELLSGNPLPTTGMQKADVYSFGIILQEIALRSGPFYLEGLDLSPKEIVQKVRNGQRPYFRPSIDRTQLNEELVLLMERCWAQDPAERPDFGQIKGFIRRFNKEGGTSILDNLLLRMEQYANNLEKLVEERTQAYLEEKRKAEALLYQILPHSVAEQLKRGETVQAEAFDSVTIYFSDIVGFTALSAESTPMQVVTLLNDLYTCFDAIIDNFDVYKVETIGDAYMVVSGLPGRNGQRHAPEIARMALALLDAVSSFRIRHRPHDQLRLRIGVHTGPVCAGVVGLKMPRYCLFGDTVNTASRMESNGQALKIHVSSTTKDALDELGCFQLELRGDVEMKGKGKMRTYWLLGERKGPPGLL
In short: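 HeLa cells grown in high-glucose DMEM with 10% heat-inactivated bovine serum, penicillin and streptomycin at 5% CO2. Medium was changed on the assay day, then cells equilibrated 4 h. ANP, CNP and cANF4–23 (1 μM) or test compounds (10 μM) were added with IBMX (1 mM) for 30 min. Lysis used 1% Triton-X/0.1 M HCl. Supernatant cGMP was read by ELISA and normalized to BCA protein; points are independent biological replicates.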

Activity [1]	Compound	Activity [2]
Active	CC[C@H](C)[C@H](NC(=O)[C@H](CCCNC(=N)N)NC(=O)[C@H](CC(=O)O)NC(=O)[C@H](CCSC)NC(=O)[C@H](CCCNC(=N)N)NC(=O)CNC(=O)CNC(=O)[C@H](Cc1ccccc1)NC(=O)[C@H](CS)NC(=O)[C@H](CO)NC(=O)[C@H](CO)NC(=O)[C@@H](N)CCCNC(=N)N)C(=O)NCC(=O)N[C@@H](C)C(=O)N[C@@H](CS)C(=O)N[C@@H](CC(N)=O)C(=O)O (H-RSSCFGGRMDRIGACN-OH)	
	CC[C@H](C)[C@@H]1NC(=O)[C@H](CCCNC(=N)N)NC(=O)[C@H](CC(=O)O)NC(=O)[C@H](CCSC)NC(=O)[C@H](CCCNC(=N)N)NC(=O)CNC(=O)CNC(=O)[C@H](Cc2ccccc2)NC(=O)[C@@H](NC(=O)[C@H](CO)NC(=O)[C@H](CO)NC(=O)[C@H](CCCNC(=N)N)NC(=O)[C@H](CCCNC(=N)N)NC(=O)[C@H](CC(C)C)NC(=O)[C@@H](N)CO)CSSC[C@@H](C(=O)N[C@@H](CC(N)=O)C(=O)N[C@@H](CO)C(=O)N[C@@H](Cc2ccccc2)C(=O)N[C@@H](CCCNC(=N)N)C(=O)N[C@@H](Cc2ccc(O)cc2)C(=O)O)NC(=O)CNC(=O)[C@H](CC(C)C)NC(=O)CNC(=O)[C@H](CO)NC(=O)[C@H](CCC(N)=O)NC(=O)[C@H](C)NC(=O)CNC1=O	Active

Source: ChEMBL document CHEMBL5154815, “A Series of Substituted Bis-Aminotriazines Are Activators of the Natriuretic Peptide Receptor C” (J Med Chem, 2022)
